Compound activity (PubChem BioAssay)
KCNQ1 inh = blocks the human KCNQ1 potassium channel. CHO-K1 KCNQ1, FluxOR thallium flux fluorescence; active compounds read high. actives 1.3% (n = 310,000). P51787. B-score at 10 µM;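 active means compounds whose thallium flux B-score, printed positive for inhibition, exceeds three library SD while starting fluorescence stays within three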;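 further: channel opened by potassium depolarization with thallium stimulus after 20 min compound exposure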
Target sequence (P51787 whole entry, looked up): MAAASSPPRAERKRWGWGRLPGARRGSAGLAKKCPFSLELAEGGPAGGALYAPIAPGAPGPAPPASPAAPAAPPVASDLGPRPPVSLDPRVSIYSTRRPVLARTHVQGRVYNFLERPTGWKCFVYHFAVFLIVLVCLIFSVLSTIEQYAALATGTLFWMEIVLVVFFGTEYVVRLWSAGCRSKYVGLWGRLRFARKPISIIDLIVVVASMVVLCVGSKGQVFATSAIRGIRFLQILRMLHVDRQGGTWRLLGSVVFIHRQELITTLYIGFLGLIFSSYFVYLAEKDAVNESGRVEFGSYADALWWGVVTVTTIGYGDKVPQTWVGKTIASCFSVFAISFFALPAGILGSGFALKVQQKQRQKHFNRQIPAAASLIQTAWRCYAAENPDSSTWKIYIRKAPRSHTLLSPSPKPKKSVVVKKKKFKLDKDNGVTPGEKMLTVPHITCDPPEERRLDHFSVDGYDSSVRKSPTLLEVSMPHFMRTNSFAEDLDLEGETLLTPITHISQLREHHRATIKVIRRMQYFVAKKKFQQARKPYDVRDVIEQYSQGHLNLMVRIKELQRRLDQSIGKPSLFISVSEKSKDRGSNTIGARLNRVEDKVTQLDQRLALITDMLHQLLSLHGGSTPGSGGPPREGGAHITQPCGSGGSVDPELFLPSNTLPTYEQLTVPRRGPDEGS
KCNQ1 act = potentiates or activates the human KCNQ1 potassium channel; actives 0.35% (n = 310,000); CHO-K1 KCNQ1, thallium flux FluxOR fluorescence; active compounds read high; B-score at 10 µM;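 active means fluorescence ratio B-score, a plate-corrected score, at least three library SD, with initial intensity B-score within 5 SD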
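Test system: CHO-K1 cells stably expressing KCNQ1 / Medium: assay buffer / Also added: depolarizing K+/Tl+ stimulus, K2SO4 and Tl2SO4 each 12.5 mM in 5x stock / Incubation: 90 min dye loading and 20 min compound exposure, both at room temperature / Signal: thallium influx via FluxOR fluorescence, kinetic imaging / Evaluation: B score of baseline-normalized fluorescence ratio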
hERG rescue = compounds protecting human hERG from proarrhythmic drug block; Q12809; CHO-hERG, FluxOR thallium flux, dofetilide IC70 present; activation (rescue from dofetilide block), less the hit threshold, % at 10 µM; actives 0.51% (n = 310,000); AID 1511;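 active means activation above the mean of controls blocked by dofetilide plus 5 SD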;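 further: thallium influx through hERG after potassium depolarization seen as dye fluorescence rise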
KCNK9 inh = human KCNK9 channel inhibition; Q9NPC2; HEK293 KCNK9, FluxOR thallium flux fluorescence; active compounds read low; B-score at 10 µM; actives 1.2% (n = 310,000);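 active means ratio B-score over 3 SD below the library mean, with starting fluorescence within 5 SD of its mean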;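 further: negative B-score means less thallium flux so channel inhibition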
KCNK3 block = human KCNK3 channel inhibition, primary screen | O14649 | AID 602410 | CHO-KCNK3 thallium flux, FluxOR fluorescence; active compounds read low | actives 0.84% (n = 340,000) | B-score at 10 µM;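 active means B-score under library mean minus 4 SD, starting fluorescence ratio at most library mean plus 5 SD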;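 further: more negative B-score means stronger inhibition of thallium flux through KCNK3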
KCNQ1 block val = reconfirmed blocker of the human KCNQ1 potassium channel. shares compounds with KCNQ1 inh. KCNQ1 cell line, FluxOR thallium flux fluorescence. inhibition, % at 10 µM. actives 93% (n = 1,600). AID 588353;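 active means primary screen active, with duplicate mean exceeding buffer control mean plus 3 SD of buffer wells, cut at about 28% in these data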
CHO Tl flux = activity in parental CHO cells lacking KCNQ1; shares compounds with KCNQ1 inh; parental CHO-K1, FluxOR thallium flux fluorescence ratio; active compounds read low; zero means no signal rise above baseline; fluorescence ratio (Tl flux) at 10 µM; actives 21% (n = 1,600); AID 588366;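 active means mean of duplicate thallium-flux fluorescence ratios in parental host cells more than 5 SD below the buffer control mean, cut at about 0.38 in these data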;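 further: ratio is peak minus minimum fluorescence divided by baseline fluorescence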
KCNQ1 ephys val = blocks human KCNQ1 current in automated patch clamp; shares compounds with KCNQ1 inh; KCNQ1-CHO cells; AID 624120; calls only at 10 µM; actives 20% (n = 490);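 active means KCNQ1 current drop exceeding 3 SD of negative control wells, seen in both duplicate runs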;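 further: steady state current during a 2 s step from -80 to +40 mV; negative values mean current inhibition and positive values mean potentiation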
KCNQ2 spec = rat KCNQ2 inhibition in KCNQ1 inhibitor specificity screen | actives 71% (n = 1,600) | AID 651746 | KCNQ2 cells, FluxOR thallium flux fluorescence | inhibition, % at 10 µM | shares compounds with KCNQ1 inh;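 active means mean percent inhibition of the KCNQ2 thallium signal more than 5 SD above the buffer-only control wells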;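 further: KCNQ2 expressed in CHO cells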
KCNQ1 KCNE1 spec = selectivity of KCNQ1 inhibitors: inhibition of human KCNQ1/KCNE1 channel; KCNQ1/KCNE1 cells, FluxOR thallium flux fluorescence; actives 77% (n = 1,600); AID 652147; inhibition, % at 10 µM; shares compounds with KCNQ1 inh;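 active means mean percent inhibition of duplicate wells above the buffer-only control mean plus 3 SD of those controls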
KCNK9 block conf = confirmation of human KCNK9 potassium channel inhibitors; shares compounds with KCNK9 inh; HEK293 KCNK9 cells, FluxOR thallium flux fluorescence; inhibition, % at 10 µM; actives 43% (n = 4,900);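 active means thallium signal inhibited by more than 5 SD of the compound-free buffer control wells, on both duplicate plates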
Kir21 sel = selectivity of KCNK9 modulators against mouse Kir2.1; shares compounds with KCNK9 inh; inhibition, % at 10 µM; actives 4% (n = 4,900); Kir2.1 cells, FluxOR thallium flux fluorescence; AID 492993;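 active means thallium signal drop more than 5 SD beyond the mean of the no-compound control wells, seen in both duplicate plates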;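 further: signal is fluorescence rise after thallium addition divided by baseline fluorescence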
KCNK9 uninduced = second counter-screen for KCNK9 modulators: effect in non-induced cells. shares compounds with KCNK9 inh. non-induced KCNK9-HEK293, FluxOR thallium flux. inhibition, % at 10 µM. actives 40% (n = 4,900). AID 492997;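 active means thallium signal drop beyond 5 SD of the untreated control mean, on both duplicate plates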
Each line names hits and unclear results; the compound was inactive in the other large screens (follow-up assays come after a bar, where shown). Compounds with a hit are over-represented: about 3.1% of the library has one in this group of screens.

CCN(CC(=O)Nc1cc(S(=O)(=O)N2CCCCC2)ccc1Cl)Cc1ccccc1	KCNQ1 inh 11 | KCNQ1 block val 86.5 | CHO Tl flux inactive | KCNQ2 spec 104.0% | KCNQ1 KCNE1 spec 136.5% | KCNK9 block conf inactive | Kir21 sel inactive | KCNK9 uninduced inactive
Cc1[nH]n(-c2ccccc2)c(=O)c1Sc1ccc(Cl)cc1	none
CCOc1ccc(N(CC(=O)NCc2ccc(F)cc2)C(=O)c2ccco2)cc1	none
CC(=O)N1CCC(C(=O)N2CCN(S(=O)(=O)c3ccc(F)cc3)CC2)CC1	none
O=C(Nc1ccccc1Cl)c1sccc1-c1ccccc1	KCNQ1 inh 6, KCNK9 inh -9.66 | KCNQ1 block val active | CHO Tl flux 0.349 | KCNQ2 spec inactive | KCNQ1 KCNE1 spec inactive | KCNK9 block conf 34.0% | Kir21 sel inactive | KCNK9 uninduced 30.0%
CCN(CC)S(=O)(=O)c1ccc(C)c(NC(=S)Nc2cccc(S(=O)(=O)N3CCCCCC3)c2)c1	KCNQ1 inh 6 | KCNQ1 block val 85.5 | CHO Tl flux inactive | KCNQ2 spec 86.7% | KCNQ1 KCNE1 spec 89.0% | KCNK9 block conf inactive | Kir21 sel inactive | KCNK9 uninduced inactive
Cc1[nH]c(C)c(S(=O)(=O)N(Cc2ccccc2)C(C)(C)C)c1C(=O)N1CCCC1	none
CC(C)CC(=O)Nc1cccc(-c2csc(-c3ccccc3)n2)c1	KCNQ1 inh 18, KCNK9 inh -13.8 | KCNQ1 block val 148.0 | CHO Tl flux 0.346 | KCNQ2 spec inactive | KCNQ1 KCNE1 spec active | KCNK9 block conf 67.0% | Kir21 sel inactive | KCNK9 uninduced 31.5%
O=C(O)CSc1cc(NS(=O)(=O)c2ccc(Br)cc2)c2ccccc2c1O	none | KCNK9 block conf inactive | Kir21 sel inactive | KCNK9 uninduced 28.5%
O=C(Nc1cccc(Cl)c1)Nc1cc(S(=O)(=O)N2CCCCC2)ccc1Cl	KCNQ1 inh 8 | KCNQ1 block val 104.0 | CHO Tl flux inactive | KCNQ2 spec 67.0% | KCNQ1 KCNE1 spec 105.0% | KCNK9 block conf inactive | Kir21 sel inactive | KCNK9 uninduced inactive
CCc1cccc(OCC(=O)Nc2ccc(C)c(S(=O)(=O)N3CCCCCC3)c2)c1	KCNQ1 inh 10 | KCNQ1 block val 121.5 | CHO Tl flux inactive | KCNQ1 ephys val inactive | KCNQ2 spec 116.3% | KCNQ1 KCNE1 spec 106.5% | KCNK9 block conf inactive | Kir21 sel inactive | KCNK9 uninduced 33.0%
CC1Cc2nc(SCC(=O)N3CCN(c4ccccc4)CC3)n(CCc3ccccc3)c(=O)c2S1 (configuration not stated)	KCNQ1 inh 8 | KCNQ1 block val 70.0 | CHO Tl flux inactive | KCNQ2 spec 84.0% | KCNQ1 KCNE1 spec 175.0% | KCNK9 block conf inactive | Kir21 sel inactive | KCNK9 uninduced inactive
COc1ccc2oc(=O)cc(-c3cc4cccc(OC)c4o3)c2c1	none
N#Cc1c(N2CCN(C(=O)c3ccccc3Cl)CC2)nc(-c2ccccc2)c2c1CCCC2	KCNQ1 inh 8 | KCNQ1 block val 92.5 | CHO Tl flux 0.342 | KCNQ2 spec 102.3% | KCNQ1 KCNE1 spec 117.0% | KCNK9 block conf inactive | Kir21 sel inactive | KCNK9 uninduced inactive
Cc1ccc(Cl)cc1N1CCN(S(=O)(=O)c2ccc3c(c2)CC(=O)N3C)CC1	none
CCSc1ccccc1C(=O)NC1CCCCC1	none
Cc1ccccc1CN1CCN(S(=O)(=O)c2ccc(Cl)s2)CC1	KCNQ1 inh 6 | KCNQ1 block val 90.0 | CHO Tl flux 0.37 | KCNQ2 spec 122.3% | KCNQ1 KCNE1 spec 118.5% | KCNK9 block conf inactive | Kir21 sel inactive | KCNK9 uninduced 29.0%
COc1cc2ccccc2cc1C(=O)Nc1ccccc1N1CCCC1	KCNQ1 inh 20, KCNK9 inh -8.99 | KCNQ1 block val 99.0 | CHO Tl flux inactive | KCNQ1 ephys val inactive | KCNQ2 spec 81.7% | KCNQ1 KCNE1 spec 110.0% | KCNK9 block conf 35.0% | Kir21 sel inactive | KCNK9 uninduced 34.0%
Cn1nc(C(=O)Nc2ccccc2N2CCCC2)c2ccccc2c1=O	none
Cc1cccc(N2CCN(C(=O)C(Cc3ccccc3)n3cccc3)CC2)c1C (configuration not stated)	KCNQ1 inh 9, KCNK9 inh -9.85 | KCNQ1 block val 140.5 | CHO Tl flux 0.311 | KCNQ2 spec 126.0% | KCNQ1 KCNE1 spec active | KCNK9 block conf 49.0% | Kir21 sel inactive | KCNK9 uninduced 36.0%
O=C(COc1ccc2ccccc2c1)N1c2ccccc2Sc2ccccc21	KCNK9 inh -12.8 | KCNK9 block conf 55.5% | Kir21 sel inactive | KCNK9 uninduced 45.5%
O=C(CSCc1cnn(-c2ccccc2)c1-n1cccc1)NCc1cccs1	KCNQ1 inh 7 | KCNQ1 block val 64.5 | CHO Tl flux inactive | KCNQ2 spec inactive | KCNQ1 KCNE1 spec 102.5% | KCNK9 block conf inactive | Kir21 sel inactive | KCNK9 uninduced inactive
CC(=O)Nc1ccc(-c2csc(Nc3cc(C)ccn3)n2)cc1	none
Cc1ccc(C2CN=NC23CCc2ccccc2C3=O)cc1 (configuration not stated)	none
